ChEMBL document CHEMBL1155278, “3,4-Diaryl-isoxazoles and -imidazoles as potent dual inhibitors of p38alpha mitogen activated protein kinase and casein kinase 1delta” (J Med Chem, 2009)

Assays:
[1] = molecular target: Insulin receptor (Homo sapiens) (UniProt P06213); experiment: Inhibition of histidine-tagged IR assessed as residual activity at 0.1 uM by Cherenkov counting relative to control in presence of 20 uM ATP
Outline: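 Single-concentration screen at 0.1 μM in a 76-kinase panel. ATP for each kinase was set near its Km for ATP. Residual activity is given as a percentage of control assays without compound, mean of n = 3 ± SD.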

[2] = molecular target: Mitogen-activated protein kinase 3 (Homo sapiens) (UniProt P27361); experiment: Inhibition of ERK1 assessed as residual activity at 0.1 uM by Cherenkov counting relative to control in presence of 5 uM ATP
Sequence of Mitogen-activated protein kinase 3 (Homo sapiens) (P27361 whole entry): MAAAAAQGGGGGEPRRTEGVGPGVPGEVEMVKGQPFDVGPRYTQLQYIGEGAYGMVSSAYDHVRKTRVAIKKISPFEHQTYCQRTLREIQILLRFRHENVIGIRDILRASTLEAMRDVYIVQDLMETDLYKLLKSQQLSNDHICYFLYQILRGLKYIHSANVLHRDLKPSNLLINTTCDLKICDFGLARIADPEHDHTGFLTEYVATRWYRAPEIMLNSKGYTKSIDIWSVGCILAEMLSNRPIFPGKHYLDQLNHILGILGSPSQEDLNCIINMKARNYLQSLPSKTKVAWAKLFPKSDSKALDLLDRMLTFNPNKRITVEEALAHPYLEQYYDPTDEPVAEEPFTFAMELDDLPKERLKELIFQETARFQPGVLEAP
Outline: (§1)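 Single-concentration screen at 0.1 µM across a panel of 76 protein kinases. Each kinase was run at an ATP concentration approximating its ATP Km. Results are % mean residual activity versus control assays without compound (n = 3 ± SD).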

[3] = molecular target: T1, Dual specificity tyrosine-phosphorylation-regulated kinase 2 (Homo sapiens) (UniProt Q92630); experiment: Inhibition of DYRK2 assessed as residual activity at 0.1 uM by Cherenkov counting relative to control in presence of 50 uM ATP; outline: as §1
T1 sequence (whole entry): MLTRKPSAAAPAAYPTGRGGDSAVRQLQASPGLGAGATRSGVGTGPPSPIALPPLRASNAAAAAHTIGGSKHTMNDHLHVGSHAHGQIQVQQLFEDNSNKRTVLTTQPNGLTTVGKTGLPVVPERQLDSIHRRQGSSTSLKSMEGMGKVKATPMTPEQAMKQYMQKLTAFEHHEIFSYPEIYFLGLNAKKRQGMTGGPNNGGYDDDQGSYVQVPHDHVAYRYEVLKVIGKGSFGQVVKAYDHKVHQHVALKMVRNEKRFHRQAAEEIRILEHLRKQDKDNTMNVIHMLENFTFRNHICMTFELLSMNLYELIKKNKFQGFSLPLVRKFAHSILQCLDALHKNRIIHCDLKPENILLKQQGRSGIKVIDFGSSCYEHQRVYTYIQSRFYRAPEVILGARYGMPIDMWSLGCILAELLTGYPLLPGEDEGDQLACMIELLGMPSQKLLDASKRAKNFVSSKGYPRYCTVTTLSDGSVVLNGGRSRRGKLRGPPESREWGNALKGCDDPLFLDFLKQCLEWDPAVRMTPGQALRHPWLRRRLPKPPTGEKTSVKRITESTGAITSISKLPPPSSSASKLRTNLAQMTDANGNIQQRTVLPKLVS

[4] = molecular target: T2, Eukaryotic elongation factor 2 kinase (Homo sapiens) (UniProt O00418); experiment: Inhibition of EF2K assessed as residual activity at 0.1 uM by Cherenkov counting relative to control in presence of 5 uM ATP; outline: as §1
T2 sequence (whole entry): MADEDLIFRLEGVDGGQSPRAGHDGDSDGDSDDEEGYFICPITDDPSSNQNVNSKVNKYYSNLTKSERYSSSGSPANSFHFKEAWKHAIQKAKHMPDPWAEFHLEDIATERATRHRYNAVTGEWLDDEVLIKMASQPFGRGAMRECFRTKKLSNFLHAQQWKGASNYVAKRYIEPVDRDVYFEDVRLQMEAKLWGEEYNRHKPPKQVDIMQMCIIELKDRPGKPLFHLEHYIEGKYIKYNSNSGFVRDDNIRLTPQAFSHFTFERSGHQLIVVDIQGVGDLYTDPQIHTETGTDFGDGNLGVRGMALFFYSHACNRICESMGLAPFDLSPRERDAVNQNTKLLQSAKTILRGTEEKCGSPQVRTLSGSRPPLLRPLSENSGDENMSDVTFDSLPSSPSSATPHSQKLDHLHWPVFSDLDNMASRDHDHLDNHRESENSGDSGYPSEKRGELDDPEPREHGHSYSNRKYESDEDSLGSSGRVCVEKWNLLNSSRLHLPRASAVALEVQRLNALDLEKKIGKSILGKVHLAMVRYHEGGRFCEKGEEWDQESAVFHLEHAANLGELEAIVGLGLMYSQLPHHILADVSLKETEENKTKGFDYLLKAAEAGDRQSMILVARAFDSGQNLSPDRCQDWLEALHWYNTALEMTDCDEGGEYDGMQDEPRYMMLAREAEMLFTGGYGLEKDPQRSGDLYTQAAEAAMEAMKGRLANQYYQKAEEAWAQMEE

[5] = molecular target: T3, Serine/threonine-protein kinase Sgk1 (Homo sapiens) (UniProt O00141); experiment: Inhibition of SGK1 assessed as residual activity at 10 uM by Cherenkov counting relative to control in presence of 20 uM ATP
T3 sequence (whole entry): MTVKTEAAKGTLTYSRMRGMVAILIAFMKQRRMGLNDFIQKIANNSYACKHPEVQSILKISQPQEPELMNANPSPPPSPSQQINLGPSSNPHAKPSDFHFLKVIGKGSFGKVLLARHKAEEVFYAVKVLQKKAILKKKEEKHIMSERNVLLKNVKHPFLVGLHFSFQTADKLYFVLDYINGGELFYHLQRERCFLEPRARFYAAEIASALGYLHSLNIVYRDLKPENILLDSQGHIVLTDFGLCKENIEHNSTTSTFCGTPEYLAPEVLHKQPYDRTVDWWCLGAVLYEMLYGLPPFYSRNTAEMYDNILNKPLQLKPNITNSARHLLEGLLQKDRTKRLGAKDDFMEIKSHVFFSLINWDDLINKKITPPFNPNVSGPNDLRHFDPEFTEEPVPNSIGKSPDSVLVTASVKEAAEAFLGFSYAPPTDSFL
Outline: (§2)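 Single-concentration profiling at 10 μM in a 78-kinase panel. Kinase activity is expressed as a percentage of control assays run without compound.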

[6] = molecular target: Protein kinase C alpha type (Homo sapiens) (UniProt P17252); experiment: Inhibition of PKCalpha assessed as residual activity at 10 uM by Cherenkov counting relative to control in presence of 20 uM ATP; outline: as §2

Sequence of Insulin receptor (Homo sapiens) (P06213 28-758 limits assumed): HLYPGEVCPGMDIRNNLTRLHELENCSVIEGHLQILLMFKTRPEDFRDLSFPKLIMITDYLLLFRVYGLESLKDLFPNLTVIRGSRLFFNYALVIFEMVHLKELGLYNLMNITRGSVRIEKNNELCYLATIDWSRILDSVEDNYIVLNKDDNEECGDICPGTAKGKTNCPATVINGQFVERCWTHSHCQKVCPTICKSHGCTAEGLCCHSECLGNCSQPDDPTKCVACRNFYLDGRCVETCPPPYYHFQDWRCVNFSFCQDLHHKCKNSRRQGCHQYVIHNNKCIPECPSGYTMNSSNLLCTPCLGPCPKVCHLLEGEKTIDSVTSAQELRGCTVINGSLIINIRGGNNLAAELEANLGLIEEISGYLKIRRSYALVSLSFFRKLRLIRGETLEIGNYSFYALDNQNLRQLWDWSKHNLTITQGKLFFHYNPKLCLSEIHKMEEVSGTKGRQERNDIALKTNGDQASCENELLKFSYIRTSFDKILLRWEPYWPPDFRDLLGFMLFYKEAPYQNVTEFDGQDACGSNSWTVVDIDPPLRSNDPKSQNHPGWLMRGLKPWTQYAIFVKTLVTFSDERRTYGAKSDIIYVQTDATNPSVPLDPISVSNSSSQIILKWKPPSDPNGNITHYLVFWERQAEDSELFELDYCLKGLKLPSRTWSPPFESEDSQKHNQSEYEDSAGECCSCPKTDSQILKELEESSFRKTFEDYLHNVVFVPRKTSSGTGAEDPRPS
Sequence of Insulin receptor (Homo sapiens) (P06213 763-1382 limits assumed): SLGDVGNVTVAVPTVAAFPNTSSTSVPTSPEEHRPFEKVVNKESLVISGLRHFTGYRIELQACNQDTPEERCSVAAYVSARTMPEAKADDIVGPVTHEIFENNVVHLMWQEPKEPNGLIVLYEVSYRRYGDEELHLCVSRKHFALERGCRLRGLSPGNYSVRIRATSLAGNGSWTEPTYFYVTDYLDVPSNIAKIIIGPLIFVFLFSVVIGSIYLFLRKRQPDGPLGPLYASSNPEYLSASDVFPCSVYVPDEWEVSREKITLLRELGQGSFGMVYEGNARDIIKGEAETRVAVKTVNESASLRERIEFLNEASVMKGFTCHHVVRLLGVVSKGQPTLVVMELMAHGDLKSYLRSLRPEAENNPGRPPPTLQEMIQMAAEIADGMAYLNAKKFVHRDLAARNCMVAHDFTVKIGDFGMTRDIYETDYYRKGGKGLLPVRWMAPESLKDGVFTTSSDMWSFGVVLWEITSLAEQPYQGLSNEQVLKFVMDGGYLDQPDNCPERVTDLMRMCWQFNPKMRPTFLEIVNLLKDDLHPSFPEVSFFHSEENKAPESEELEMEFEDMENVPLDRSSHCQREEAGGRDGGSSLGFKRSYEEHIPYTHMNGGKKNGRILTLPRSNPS

Question: Which results are given for `COc1ccc(/C=C/C(=O)Nc2cc(-c3[nH]c(SC)nc3-c3ccc(F)cc3)ccn2)c(OC)c1`?
Answer: Activity [1]: 94%; Activity [2]: 94%; Activity [3]: 82%; Activity [4]: 100%

Question: With `COc1ccc(/C=C/C(=O)Nc2cc(-c3[nH]c([S+](C)[O-])nc3-c3ccc(F)cc3)ccn2)c(OC)c1` (configuration not stated) as the molecule, how does the Activity [1] read?
Answer: 94%

Question: And the Activity [2]?
Answer: 101%

Question: What about the Activity [3] of the same molecule?
Answer: 101%

Question: And the Activity [4]?
Answer: 102%

Question: How did the Activity [5] turn out when `CC(C)c1noc(-c2ccc(F)cc2)c1-c1ccncc1` was run?
Answer: 91%

Question: And the Activity [6]?
Answer: 104%

Question: For `CC(C)c1onc(-c2ccc(F)cc2)c1-c1ccncc1`, which Activity [5] is on record?
Answer: 76%

Question: What about the Activity [6] of the same molecule?
Answer: 95%
